This is an account of results in PubChem BioAssay.

Test [1] is described as follows: reducers of endogenous Her2 protein level, primary screen, SKBR3 breast tumor cells, AlphaScreen, ATP viability (AID 461;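 active = Her2 level under about 52% in both replicate screens, with viability over 70% of control, limit read from the data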;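 for Her2 level: lower value means less Her2 protein in the cells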;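 for viability: percent of carrier control wells set as 100% viability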). The settings on record: 18-24 h, measured here: SKBR3 viability, ATP luminescence, at 10 µM. In general terms: Bead proximity is the source of the signal in Alpha formats.
The target of test [2] is Receptor tyrosine-protein kinase erbB-2 (Homo sapiens) (UniProt P04626). Described as above. The following applies: 18-24 h, at 10 µM, stronger effect = lower value.
The nature of test [3]: SK-BR-3 cell growth inhibitors, pilot screen, 24 h, human (AID 572;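 active = viability at or below 10% of carrier control in both of two separate runs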;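 note: compound exposure lasted between 18 and 24 h rather than exactly 24 h; 100% = carrier-treated control wells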). The following applies: SK-BR-3 viability, CellTiter-Glo luminescence, at 10 µM, stronger effect = lower value.
A short description of test [4]: HUVEC growth inhibition – cell-based, human, primary screen (AID 575).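 Note: 100% = median of untreated cell wells with 0.1% DMSO on each plate.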 The following applies: HUVEC proliferation, CellTiter-Glo luminescence, 72 h; at 10 µM; stronger effect = lower value. An outline of the steps:
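System: primary human umbilical vein endothelial cells; Quantity: 1250 endothelial cells in each well; Buffer or medium: supplemented EBM, 2% fetal bovine serum; Doses: one dose, 10 µM final, 0.1% DMSO; Incubation: 72 h compound incubation; Technique: ATP-based CellTiter-Glo luminescent read; Evaluation: percent of median DMSO-control luminescence; Controls: vehicle and MePR control wells.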

A short description of test [5]: growth inhibitors of H69AR lung tumor, primary screen, human, duplicate replicates (AID 580;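 active = viability at or under a set limit in both replicates, limit being median viability minus 3 SD, cut at about 48% in these data, passing the limit was not always enough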;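 note: 100% = mean luminescence of untreated wells and 0% = no signal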). The settings on record: H69AR lung tumor cells viability, ATP luminescence, 72 h; at 10 µM; stronger effect = lower value.
Test [6] is described as follows: reversal of MRP1-mediated doxorubicin resistance, pilot screen, H69AR cells, doxorubicin co-treatment (AID 601;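 active = viability loss from added drug above about 55%, and viability with drug at most 40%, in both replicates, limit read from the data, passing the limit was not always enough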). The settings on record: CellTiter-Glo, 72 h, at 10 µM; for differential viability (reversal): stronger effect = higher value.
Test [7] in a line: 384-well plate pilot, post-Golgi transport modulator project, inhibition of yeast transport mutant growth (AID 636; in the data active = inhibition above about 31%). The following applies: absorbance 615 nm, about 18 h, stronger effect = higher value.
Test [8] can be described thus: growth suppression of yeast trafficking mutant, preliminary HTS, modulators of trafficking downstream of Golgi apparatus project, 1536-format plate, OD 615 nm (AID 637; in the data active = inhibition above about 30%). The settings on record: yeast transport mutant growth, absorbance 615 nm, 18 h; stronger effect = higher value.
The mark [9] stands for this setting: H69AR cells + 2 uM doxorubicin, measured here: viability with 2 uM doxorubicin, stronger effect = lower value.
Setting [10] is: H69AR cells, compound alone cytotoxicity.

Structures are written as SMILES. Active and inactive are the calls of the source.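 Rule for the calls, unless noted: active = viability at or below 30% in both replicate assays; inconclusive = viability at or below 30% in just one of the two assays; inactive = the rest.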

Receptor tyrosine-protein kinase erbB-2 (Homo sapiens), sequence (P04626 whole entry, looked up): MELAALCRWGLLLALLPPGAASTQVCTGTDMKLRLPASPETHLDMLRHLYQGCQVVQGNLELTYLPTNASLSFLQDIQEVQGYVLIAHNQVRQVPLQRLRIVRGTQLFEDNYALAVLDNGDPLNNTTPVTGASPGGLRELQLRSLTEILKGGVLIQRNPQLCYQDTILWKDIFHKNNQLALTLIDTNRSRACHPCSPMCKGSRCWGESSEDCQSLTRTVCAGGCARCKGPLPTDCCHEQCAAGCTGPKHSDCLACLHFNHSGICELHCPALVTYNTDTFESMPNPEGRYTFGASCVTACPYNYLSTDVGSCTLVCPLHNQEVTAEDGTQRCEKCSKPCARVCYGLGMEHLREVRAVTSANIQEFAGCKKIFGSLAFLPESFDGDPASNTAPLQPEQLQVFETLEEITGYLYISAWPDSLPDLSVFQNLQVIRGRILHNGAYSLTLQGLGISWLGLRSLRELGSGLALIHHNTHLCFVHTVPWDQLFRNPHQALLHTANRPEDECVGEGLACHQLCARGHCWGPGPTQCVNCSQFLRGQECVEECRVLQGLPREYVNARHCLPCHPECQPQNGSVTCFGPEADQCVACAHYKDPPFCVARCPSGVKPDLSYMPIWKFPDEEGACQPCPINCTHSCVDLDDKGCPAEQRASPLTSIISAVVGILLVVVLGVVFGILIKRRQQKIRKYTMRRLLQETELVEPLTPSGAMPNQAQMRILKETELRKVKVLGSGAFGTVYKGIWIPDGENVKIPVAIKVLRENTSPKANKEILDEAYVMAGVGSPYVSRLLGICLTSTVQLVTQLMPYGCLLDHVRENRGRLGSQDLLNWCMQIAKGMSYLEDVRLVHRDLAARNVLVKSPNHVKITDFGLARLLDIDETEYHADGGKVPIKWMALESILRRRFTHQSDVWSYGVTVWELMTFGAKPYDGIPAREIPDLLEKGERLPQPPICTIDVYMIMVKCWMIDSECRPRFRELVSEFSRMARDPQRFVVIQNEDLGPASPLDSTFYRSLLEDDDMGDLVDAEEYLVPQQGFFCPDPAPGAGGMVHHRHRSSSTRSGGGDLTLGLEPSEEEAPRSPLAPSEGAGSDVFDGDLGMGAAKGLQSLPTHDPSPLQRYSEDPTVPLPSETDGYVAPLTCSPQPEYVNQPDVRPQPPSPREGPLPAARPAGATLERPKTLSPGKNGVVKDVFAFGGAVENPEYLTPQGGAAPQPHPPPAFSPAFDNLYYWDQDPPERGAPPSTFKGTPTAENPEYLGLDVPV

With `CC(NC(=O)c1ccccc1NC(=O)c1ccco1)C(=O)O` (stereo not given), the viability in test [1] was 106%; in test [3] it was 106% (inactive); in test [4], 89% (inactive); in test [5] it was 86.7% (inactive); in test [6] (setting [9]), 84.7%; in test [6] (setting [10]), 86.7%. Further, the Her2 level in test [2] is 68% (inactive). For the same compound, the differential viability (reversal) in test [6] (H69AR cells + 2 uM doxorubicin) was 2.01% (inactive). The inhibition in test [7] was -2.63% (inactive); in test [8], 2.1% (inactive).

Take `COc1cc(OC)cc(C(=O)NCc2n[nH]c(=S)n2-c2ccccc2OC)c1`: the viability in test [1] was 97%; in test [3], 97% (inactive); in test [4], 109% (inactive); in test [5], 89.4% (inactive); in test [6] (setting [9]) it was 89.3%; in test [6] (setting [10]), 89.4%. Moreover, the Her2 level in test [2] was 88% (inactive). The differential viability (reversal) in test [6] (H69AR cells + 2 uM doxorubicin) was 0.11% (inactive). Moreover, the inhibition in test [7] was -7.16% (inactive); in test [8], -1.33% (inactive).

Take `COc1ccccc1-c1nnc2sc(-c3ccc(N(C)C)cc3)nn12`: the viability in test [1] was 79.5%; in test [3] it was 79.5% (inactive); in test [4], 34.5% (inactive); in test [5], 23.9% (active); in test [6] (setting [9]) it was 39.1%; in test [6] (setting [10]), 23.9%. For the same compound, the Her2 level in test [2] was 64% (inactive). In addition, the differential viability (reversal) in test [6] (H69AR cells + 2 uM doxorubicin) is -15.2% (inactive). Also, the figures for the inhibition in test [7] and in test [8] were -1.05% (inactive) and 1.09% (inactive), respectively.

On to `COC(=O)c1ccc(CSc2nnc(-c3ccncc3)o2)o1`, for which the viability in test [1] is 110%; in test [3], 110% (inactive); in test [4], 87.8% (inactive); in test [5], 100% (inactive); in test [6] (setting [9]) it was 95.8%; in test [6] (setting [10]) it was 100%. In addition, the Her2 level in test [2] is 69% (inactive). For the same compound, the differential viability (reversal) in test [6] (H69AR cells + 2 uM doxorubicin) is 4.48% (inactive). Moreover, the figures for the inhibition in test [7] and in test [8] were -4.8% (inactive) and 1.48% (inactive), respectively.

`C=CCn1c(Cc2cccs2)nnc1SCC(=O)Nc1ccc(OC)c(OC)c1`: the viability was 108% in test [1]; 108% (inactive) in test [3]; 89.6% (inactive) in test [4]; 85.3% (inactive) in test [5]; 90.3% in test [6] (setting [9]); 85.3% in test [6] (setting [10]). Further, the Her2 level in test [2] is 109% (inactive). Moreover, the differential viability (reversal) in test [6] (H69AR cells + 2 uM doxorubicin) is -5.02% (inactive). For the same compound, the inhibition in test [7] was -5.06% (inactive); in test [8], 0% (inactive).

Consider `Cc1nnc(SCc2cnc(-c3ccccc3)o2)[nH]c1=O`, for which the viability in test [1] was 94%; in test [3] it was 94% (inactive); in test [4] it was 86.7% (inactive); in test [5], 98% (inactive); in test [6] (setting [9]), 85.8%; in test [6] (setting [10]), 98%. Further, in test [2], the Her2 level was 86% (inactive). Also, in test [6] (H69AR cells + 2 uM doxorubicin), the differential viability (reversal) was 12.2% (inactive). Further, the results for the inhibition in test [7] and in test [8] were 2.76% (inactive) and -0.66% (inactive), respectively.

With `Cn1c(=O)[nH]c(=O)c2c1nc(N(CCO)Cc1ccccc1)n2Cc1ccccc1Cl`, the viability is 90.5% in test [1]; 90.5% (inactive) in test [3]; 80.2% (inactive) in test [4]; 81.6% (inactive) in test [5]; 55.6% in test [6] (setting [9]); 81.6% in test [6] (setting [10]). The Her2 level in test [2] is 82.5% (inactive). The differential viability (reversal) in test [6] (H69AR cells + 2 uM doxorubicin) is 26% (inactive). Besides, the inhibition is -5.47% (inactive) in test [7] and 3.44% (inactive) in test [8].

In the case of `COc1cccc(C2=NOC(C(=O)Nc3ccc(C(C)=O)cc3)C2)c1` (stereo not given), the viability was 96% in test [1]; 96% (inactive) in test [3]; 96.6% (inactive) in test [4]; 100% (inactive) in test [5]; 83.6% in test [6] (setting [9]); 100% in test [6] (setting [10]). Also, in test [2], the Her2 level is 98.5% (inactive). The differential viability (reversal) in test [6] (H69AR cells + 2 uM doxorubicin) is 16.6% (inactive). Also, the values for the inhibition in test [7] and in test [8] were -1.58% (inactive) and -4.73% (inactive), respectively.

Regarding `COCCn1c(COc2ccc(Cl)cc2)nnc1SCC(N)=O`, the viability in test [1] is 85.5%; in test [3] it was 85.5% (inactive); in test [4], 98.8% (inactive); in test [5], 109% (inactive); in test [6] (setting [9]), 90.8%; in test [6] (setting [10]), 109%. Further, the Her2 level in test [2] was 84.5% (inactive). The differential viability (reversal) in test [6] (H69AR cells + 2 uM doxorubicin) was 18.1% (inactive). Moreover, the inhibition in test [7] is -5.41% (inactive); in test [8], 2.54% (inactive).

Regarding `CN(C(=O)c1cc2sccc2n1C)C1CCCCC1`, the viability in test [1] was 91%; in test [3] it was 91% (inactive); in test [4], 87.7% (inactive); in test [5] it was 100% (inactive); in test [6] (setting [9]), 85.7%; in test [6] (setting [10]), 100%. Also, the Her2 level in test [2] is 106% (inactive). The differential viability (reversal) in test [6] (H69AR cells + 2 uM doxorubicin) was 14.7% (inactive). Besides, the inhibition was -7.3% (inactive) in test [7] and -2.13% (inactive) in test [8].

Take `COc1ccc2nc(SCC(=O)NC(C)C)[nH]c2c1`: the viability in test [1] is 104%; in test [3] it was 104% (inactive); in test [4], 102% (inactive); in test [5], 96.4% (inactive); in test [6] (setting [9]), 91.4%; in test [6] (setting [10]), 96.4%. Moreover, the Her2 level in test [2] was 106% (inactive). Also, in test [6] (H69AR cells + 2 uM doxorubicin), the differential viability (reversal) is 4.97% (inactive). Moreover, the inhibition is 3.25% (inactive) in test [7] and -10.8% (inactive) in test [8].

`Cc1nc2ccc(NC(=O)N3CCOCC3)cc2s1`: the viability in test [1] is 87.5%; in test [3], 87.5% (inactive); in test [4], 93.8% (inactive); in test [5] it was 89.8% (inactive); in test [6] (setting [9]) it was 85.6%; in test [6] (setting [10]), 89.8%. Further, the Her2 level in test [2] was 79.5% (inactive). The differential viability (reversal) in test [6] (H69AR cells + 2 uM doxorubicin) was 4.26% (inactive). The inhibition in test [7] was -4.34% (inactive); in test [8] it was -1.27% (inactive).

`COc1ccc(CNC(=O)CCc2nc(-c3ccccc3F)no2)c(OC)c1`: the viability in test [1] is 80%; in test [3], 80% (inactive); in test [4], 90% (inactive); in test [5] it was 95.9% (inactive); in test [6] (setting [9]), 92.2%; in test [6] (setting [10]), 95.9%. In addition, the Her2 level in test [2] is 95% (inactive). The differential viability (reversal) in test [6] (H69AR cells + 2 uM doxorubicin) was 3.65% (inactive). Moreover, the inhibition is -4.08% (inactive) in test [7] and -0.17% (inactive) in test [8].

As to `O=C(CCn1c(=O)sc2ccccc21)Nc1cccnc1`, the viability in test [1] is 104%; in test [3] it was 104% (inactive); in test [4], 96.8% (inactive); in test [5], 99.6% (inactive); in test [6] (setting [9]), 91%; in test [6] (setting [10]) it was 99.6%. The Her2 level in test [2] is 92% (inactive). In test [6] (H69AR cells + 2 uM doxorubicin), the differential viability (reversal) was 8.59% (inactive). Also, the inhibition was -3.87% (inactive) in test [7] and 1.48% (inactive) in test [8].

For `CCCOc1ccc(-c2nnn(CC(=O)Nc3cccc(C(=O)OC)c3)n2)cc1`, the viability in test [1] is 100%; in test [3] it was 100% (inactive); in test [4], 64.3% (inactive); in test [5], 48% (active); in test [6] (setting [9]), 54%; in test [6] (setting [10]) it was 48%. Moreover, in test [2], the Her2 level is 98% (inactive). The differential viability (reversal) in test [6] (H69AR cells + 2 uM doxorubicin) was -5.98% (inactive). The inhibition in test [7] is 1.87% (inactive); in test [8] it was 21.1% (inactive).

For the compound `CCOC(=O)C1CCN(c2nc3ccccc3nc2C(C#N)C(=O)OCCOC)CC1` (stereo not given), the viability in test [1] is 97%; in test [3] it was 97% (inactive); in test [4] it was 78.3% (inactive); in test [5], 79.4% (inactive); in test [6] (setting [9]), 51.7%; in test [6] (setting [10]), 79.4%. Further, the Her2 level in test [2] is 98% (inactive). In test [6] (H69AR cells + 2 uM doxorubicin), the differential viability (reversal) is 27.7% (inactive). Moreover, the inhibition in test [7] is -6.71% (inactive); in test [8], 0.16% (inactive).

The viability is a read-out of living cells in per cent, often relative to untreated cells. Usually inhibition stands for the relative decrease from the control value, in per cent.
